Data: BindingDB's records for doi:10.1016/j.bmcl.2012.10.080 (University of California, 2012)

Target: T1, Phospholipase A2, membrane associated (Homo sapiens, UniProt P14555)
T1 sequence (P14555 whole entry): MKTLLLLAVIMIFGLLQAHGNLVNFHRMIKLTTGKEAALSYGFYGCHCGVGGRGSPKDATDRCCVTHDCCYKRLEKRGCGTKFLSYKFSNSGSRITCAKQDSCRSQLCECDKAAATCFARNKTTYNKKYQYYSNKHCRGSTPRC
Assay: Inhibition of sPLA2-IIA (unknown origin)-integrin alphaVbeta3 interaction in human K562 cells pretreated for 30 mins to immobilized sPLA2 before adding cells by phosphatase assay
In short: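 Wells coated with sPLA2-IIA and blocked with BSA were preincubated with compound (10 to 500 μM) for 30 min. Integrin αvβ3-transfected K562 erythroleukemia cells were then added for 1 h at 37 °C, and bound cells were quantified by phosphatase assay. IC50 and maximum inhibition were derived from dose-response experiments.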

Cc1nc(NC(=O)c2ccccc2)sc1-c1cc(C(=O)NCC(=O)O)[nH]n1
IC50: 241 µM
